Experimental data taken from ChEMBL document CHEMBL4393681, “The identification of naturally occurring labdane diterpenoid calcaratarin D as a potential anti-inflammatory agent” (Eur J Med Chem, 2019).

Experiments:
[1] = Cytotoxicity against mouse RAW264.7 cells assessed as cell viability at 0.1 uM incubated for 18 hrs by celltiter-glo luminescent assay relative to control; format: cell-based; conditions: read-out: Activity
How it was run: (§1)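 Non-stimulated RAW264.7 cells were exposed to 0.1, 1, 5 and 20 µM compound from 100 mM DMSO stocks. Percent viability is the mean of three separate experiments with triplicate samples.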

RAW264.7 [2] = assay: Anti-inflammatory activity in mouse RAW264.7 cells assessed as inhibition of LPS-induced IL-6 production at 20 uM pretreated for 1 hr followed by LPS stimulation and measured after 18 hrs by ELISA relative to control; format: functional; set-up: scale not given: the % may be the effect or the level left
How it was run: (§2)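 DMSO stocks (100 mM) were tested at 0.1, 1, 5 and 20 µM on LPS-stimulated RAW264.7 cells, with dexamethasone 1 µM as positive control. Secreted TNF-α or IL-6 was normalized to the percentage of viable LPS-stimulated cells at each concentration. Mean of three separate experiments, each in triplicate.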

[3] = Cytotoxicity against mouse RAW264.7 cells assessed as cell viability at 5 uM incubated for 18 hrs by celltiter-glo luminescent assay relative to control; format: cell-based; conditions: read-out: Activity; how it was run: as §1
[4] = Cytotoxicity against mouse RAW264.7 cells assessed as cell viability at 20 uM incubated for 18 hrs by celltiter-glo luminescent assay relative to control; format: cell-based; conditions: read-out: Activity; how it was run: as §1
RAW264.7 [5] = assay: Anti-inflammatory activity in mouse RAW264.7 cells assessed as inhibition of LPS-induced TNFalpha production at 20 uM pretreated for 1 hr followed by LPS stimulation and measured after 18 hrs by ELISA relative to control; format: functional; set-up: scale not given: the % may be the effect or the level left; how it was run: as §2
RAW264.7 [6] = assay: Anti-inflammatory activity in mouse RAW264.7 cells assessed as inhibition of LPS-induced IL-6 production at 0.1 uM pretreated for 1 hr followed by LPS stimulation and measured after 18 hrs by ELISA relative to control; format: functional; set-up: scale not given: the % may be the effect or the level left; how it was run: as §2
[7] = Cytotoxicity against mouse RAW264.7 cells assessed as cell viability at 1 uM incubated for 18 hrs by celltiter-glo luminescent assay relative to control; format: cell-based; conditions: read-out: Activity; how it was run: as §1
RAW264.7 [8] = assay: Anti-inflammatory activity in mouse RAW264.7 cells assessed as inhibition of LPS-induced TNFalpha production at 1 uM pretreated for 1 hr followed by LPS stimulation and measured after 18 hrs by ELISA relative to control; format: functional; set-up: scale not given: the % may be the effect or the level left; how it was run: as §2
RAW264.7 [9] = assay: Anti-inflammatory activity in mouse RAW264.7 cells assessed as inhibition of LPS-induced TNFalpha production at 5 uM pretreated for 1 hr followed by LPS stimulation and measured after 18 hrs by ELISA relative to control; format: functional; set-up: scale not given: the % may be the effect or the level left; how it was run: as §2
RAW264.7 [10] = assay: Anti-inflammatory activity in mouse RAW264.7 cells assessed as inhibition of LPS-induced IL-6 production at 5 uM pretreated for 1 hr followed by LPS stimulation and measured after 18 hrs by ELISA relative to control; format: functional; set-up: scale not given: the % may be the effect or the level left; how it was run: as §2
RAW264.7 [11] = assay: Anti-inflammatory activity in mouse RAW264.7 cells assessed as inhibition of LPS-induced IL-6 production at 1 uM pretreated for 1 hr followed by LPS stimulation and measured after 18 hrs by ELISA relative to control; format: functional; set-up: scale not given: the % may be the effect or the level left; how it was run: as §2
RAW264.7 [12] = assay: Anti-inflammatory activity in mouse RAW264.7 cells assessed as inhibition of LPS-induced TNFalpha production at 0.1 uM pretreated for 1 hr followed by LPS stimulation and measured after 18 hrs by ELISA relative to control; format: functional; set-up: scale not given: the % may be the effect or the level left; how it was run: as §2

C=C1CC[C@H]2C(C)(C)CCC[C@]2(C)[C@H]1C[C@@H](O)C1=CCOC1=O [CURCUCOMOSIN C]
viability at 18 h, 0.1 µM [1]: 109% | Activity (RAW264.7 [2]): 47.1% | viability at 18 h, 5 µM [3]: 108% | viability at 18 h, 20 µM [4]: 91.9% | Activity (RAW264.7 [5]): 33.4% | Activity (RAW264.7 [6]): 100.6% | viability at 18 h, 1 µM [7]: 111% | Activity (RAW264.7 [8]): 101.5% | Activity (RAW264.7 [9]): 79.3% | Activity (RAW264.7 [10]): 75.6% | Activity (RAW264.7 [11]): 84% | Activity (RAW264.7 [12]): 112%

C=C1CC[C@H]2C(C)(C)CCC[C@]2(C)[C@H]1C/C=C1\CC(OC)OC1=O (stereo partly specified)
viability at 18 h, 0.1 µM [1]: 102% | Activity (RAW264.7 [2]): 59.9% | viability at 18 h, 5 µM [3]: 101% | viability at 18 h, 20 µM [4]: 100% | Activity (RAW264.7 [5]): 27.5% | Activity (RAW264.7 [6]): 101% | viability at 18 h, 1 µM [7]: 102% | Activity (RAW264.7 [8]): 77.7% | Activity (RAW264.7 [9]): 44.7% | Activity (RAW264.7 [10]): 70% | Activity (RAW264.7 [11]): 79.1% | Activity (RAW264.7 [12]): 104.7%

C=C1CC[C@H]2C(C)(C)CCC[C@]2(C)[C@H]1C/C=C1\C=COC1=O
viability at 18 h, 0.1 µM [1]: 102% | Activity (RAW264.7 [2]): 61.5% | viability at 18 h, 5 µM [3]: 90.8% | viability at 18 h, 20 µM [4]: 82.6% | Activity (RAW264.7 [5]): 26.6% | Activity (RAW264.7 [6]): 99% | viability at 18 h, 1 µM [7]: 97.7% | Activity (RAW264.7 [8]): 84.6% | Activity (RAW264.7 [9]): 53.6% | Activity (RAW264.7 [10]): 85.9% | Activity (RAW264.7 [11]): 99.6% | Activity (RAW264.7 [12]): 94.1%

C=C1CC[C@H]2C(C)(C)CCC[C@]2(C)[C@H]1CC=O
viability at 18 h, 0.1 µM [1]: 100% | Activity (RAW264.7 [2]): 72.8% | viability at 18 h, 5 µM [3]: 101% | viability at 18 h, 20 µM [4]: 91.9% | Activity (RAW264.7 [5]): 48.5% | Activity (RAW264.7 [6]): 100% | viability at 18 h, 1 µM [7]: 101% | Activity (RAW264.7 [8]): 91.7% | Activity (RAW264.7 [9]): 73.7% | Activity (RAW264.7 [10]): 93% | Activity (RAW264.7 [11]): 95% | Activity (RAW264.7 [12]): 104%

C=C1CC[C@H]2C(C)(C)CCC[C@]2(C)[C@H]1C/C=C1\CC(OCC)OC1=O (stereo partly specified)
viability at 18 h, 0.1 µM [1]: 102% | Activity (RAW264.7 [2]): 80.9% | viability at 18 h, 5 µM [3]: 94.9% | viability at 18 h, 20 µM [4]: 96.3% | Activity (RAW264.7 [5]): 48.1% | Activity (RAW264.7 [6]): 102.3% | viability at 18 h, 1 µM [7]: 100% | Activity (RAW264.7 [8]): 86.8% | Activity (RAW264.7 [9]): 65.3% | Activity (RAW264.7 [10]): 95.9% | Activity (RAW264.7 [11]): 100.3% | Activity (RAW264.7 [12]): 101.6%

C=C1CC[C@H]2C(C)(C)CCC[C@]2(C)[C@H]1C/C=C1\C(=O)OC[C@H]1O
viability at 18 h, 0.1 µM [1]: 100% | Activity (RAW264.7 [2]): 10.1% | viability at 18 h, 5 µM [3]: 81.7% | viability at 18 h, 20 µM [4]: 47.5% | Activity (RAW264.7 [5]): 4.8% | Activity (RAW264.7 [6]): 100.7% | viability at 18 h, 1 µM [7]: 95.5% | Activity (RAW264.7 [8]): 71.6% | Activity (RAW264.7 [9]): 17.5% | Activity (RAW264.7 [10]): 32.2% | Activity (RAW264.7 [11]): 76.9% | Activity (RAW264.7 [12]): 98.7%

CC1(C)CCC[C@@]2(C)[C@H]1CC[C@@]1(CO1)[C@@H]2C/C=C1\CCOC1=O
viability at 18 h, 0.1 µM [1]: 101% | Activity (RAW264.7 [2]): 22.3% | viability at 18 h, 5 µM [3]: 90.9% | viability at 18 h, 20 µM [4]: 80.4% | Activity (RAW264.7 [5]): 20.5% | Activity (RAW264.7 [6]): 101.6% | viability at 18 h, 1 µM [7]: 97% | Activity (RAW264.7 [8]): 88.6% | Activity (RAW264.7 [9]): 48.4% | Activity (RAW264.7 [10]): 35.2% | Activity (RAW264.7 [11]): 79.7% | Activity (RAW264.7 [12]): 114.8%

CC1(C)CCC[C@]2(C)[C@H]3CC(=O)O[C@]3(C)CC[C@@H]12
viability at 18 h, 0.1 µM [1]: 99.3% | Activity (RAW264.7 [2]): 89.7% | viability at 18 h, 5 µM [3]: 97.2% | viability at 18 h, 20 µM [4]: 95.9% | Activity (RAW264.7 [5]): 63.9% | Activity (RAW264.7 [6]): 94.6% | viability at 18 h, 1 µM [7]: 96.6% | Activity (RAW264.7 [8]): 101% | Activity (RAW264.7 [9]): 79.9% | Activity (RAW264.7 [10]): 93.8% | Activity (RAW264.7 [11]): 100.3% | Activity (RAW264.7 [12]): 104.8%
